The values that follow come from ChEMBL document CHEMBL1127563, “Novel acyl-CoA:cholesterol acyltransferase inhibitors. Synthesis and biological activity of 3-quinolylurea derivatives” (J Med Chem, 1994).

Where “and” joins values, the source holds several entries; their conditions need not be identical. Identical values can stand only once. Bounds are passed on as bounds.

For assay [1], the target named is T1, Sterol O-acyltransferase 1 (Rattus norvegicus, UniProt O70536).
T1 sequence (O70536 whole entry): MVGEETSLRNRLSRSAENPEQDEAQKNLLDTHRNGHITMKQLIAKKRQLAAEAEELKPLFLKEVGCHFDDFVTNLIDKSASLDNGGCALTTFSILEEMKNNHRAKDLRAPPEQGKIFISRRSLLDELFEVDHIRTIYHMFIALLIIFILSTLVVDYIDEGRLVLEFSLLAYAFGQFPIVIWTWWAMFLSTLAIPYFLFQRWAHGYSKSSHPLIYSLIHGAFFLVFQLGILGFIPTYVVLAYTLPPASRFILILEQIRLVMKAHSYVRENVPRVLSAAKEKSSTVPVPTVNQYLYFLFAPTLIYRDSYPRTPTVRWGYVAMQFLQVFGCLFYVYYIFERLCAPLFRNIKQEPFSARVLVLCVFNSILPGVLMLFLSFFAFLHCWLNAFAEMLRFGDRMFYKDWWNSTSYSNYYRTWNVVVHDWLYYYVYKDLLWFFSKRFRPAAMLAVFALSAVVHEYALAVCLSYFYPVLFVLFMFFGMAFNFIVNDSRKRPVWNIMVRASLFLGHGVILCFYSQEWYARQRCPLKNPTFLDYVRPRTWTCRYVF
In words: Inhibitory activity against acyl coenzyme A:cholesterol acyltransferase in rat microsomes. Further details: species or system Microsome. The method in brief: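 Rat intestinal mucosal microsomes (male Sprague–Dawley, 6 weeks), 0.2 mg protein preincubated at 37 °C for 15 min in 0.154 M phosphate buffer with fatty-acid-free BSA and compound in DMSO; cholesteryl ester formation from [1-14C]oleoyl-CoA and endogenous cholesterol by scintillation counting. IC50 from inhibition curves.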

Assay [2] has as its target T2, Sterol O-acyltransferase 1 (Rattus norvegicus) (UniProt O70536).
T2 sequence (whole entry): T1 sequence (O70536 whole entry)
In words: Inhibitory activity against acyl coenzyme A:cholesterol acyltransferase at 10 e-6 M in rat microsomes. Particulars: Microsome. An outline of the steps:
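Intestinal mucosal microsomes from male 6-week-old Sprague–Dawley rats (100800g pellet); 0.2 mg protein preincubated 15 min at 37 °C in 0.154 M phosphate buffer with fatty-acid-free BSA, compound in DMSO added before preincubation at 1 μM final. Labeled cholesteryl ester from [1-14C]oleoyl-CoA and endogenous cholesterol, scraped and scintillation counted; % inhibition.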

The subject of assay [3] is Cricetinae gen. sp. The experiment in a line: Plamsa cholesterol leval was measured in hamsters at 0.0001% cholesterol diet as a dietary admixture. The format is functional, organism-based. The method in brief:
(§1)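 Male Golden hamsters, 10 weeks old, were fed either a stock diet or a cholesterol diet. The compound was mixed into the diet at 0.0001%, 0.0003% or 0.001% and given for 14 days. Animals were housed individually at 23 ± 1 °C and were not fasted. Blood was taken from the orbital sinus, and plasma cholesterol was measured enzymatically.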

Assay [4] concerns Cricetinae gen. sp. In words: Plamsa cholesterol leval was measured in hamsters at 0.001% cholesterol diet as a dietary admixture. The format is functional, organism-based. An outline of the steps:
as §1

For assay [5], the system named is Cricetinae gen. sp. In words: Plamsa cholesterol leval was measured in hamsters at 0.0003% cholesterol diet as a dietary admixture. Particulars: Mesocricetus auratus.

The term IC50 denotes the concentration at which inhibition is half-maximal. Usually inhibition stands for the percentage by which the read-out fell short of the control. In assay [1], `CCc1ccc2ncc(NC(=O)Nc3ccc(F)cc3F)c(-c3ccccc3Cl)c2c1` showed an IC50 of 14 nM. In assay [2], the inhibition was 99.2%.
For `O=C(Nc1ccc(F)cc1F)Nc1cnc2ccc(Cl)cc2c1-c1ccccc1Cl`, in that order: 21.2 nM and 98%.
Taken in the same sequence, the figures for `Cc1cc2c(-c3ccccc3C)c(NC(=O)Nc3ccc(F)cc3F)cnc2cc1Cl` were 9.3 nM and 98.6%.
For `Cc1cccc2ncc(NC(=O)Nc3ccc(F)cc3F)c(-c3ccccc3Cl)c12`, in that order: 149 nM and 87.3%.
`O=C(Nc1ccc(Cl)cc1)Nc1cnc2ccc(Cl)cc2c1-c1ccccc1` showed an IC50 in assay [1] of 1300 nM. The same compound gave an inhibition in assay [2] of 51.5%.
For `O=C(Nc1ccc(F)cc1F)Nc1cnc2ccc(Cl)cc2c1-c1ccccc1`, in that order: 215 nM and 88.3%.
Taken in the same sequence, the figures for `Cc1ccccc1-c1c(NC(=O)Nc2ccc(F)cc2F)cnc2ccc(Cl)cc12` were 28.7 nM and 97.2%.
Regarding `CN(C(=O)Nc1cnc2ccc(Cl)cc2c1-c1ccccc1)c1ccc(F)cc1F`, the IC50 in assay [1] was > 1000 nM. In assay [2], this compound had an inhibition of 9.4%.
As for `Cc1cc(C)c2nc(C)c(NC(=O)Nc3ccc(F)cc3F)c(-c3ccccc3Cl)c2c1`, in assay [2], the inhibition amounted to 85.4%.
In turn, `Cc1ccc2ncc(NC(=O)Nc3ccc(F)cc3F)c(-c3ccccc3C)c2c1` had a half-maximal inhibitory concentration (IC50) in assay [1] of 21.7 nM. In assay [2], the inhibition was determined as 96.9%.
In turn, `O=C(Nc1ccc(F)cc1F)Nc1cnc2ccc(Cl)cc2c1-c1ccc(Cl)cc1` gave an IC50 in assay [1] of 534 nM. For the same compound, the inhibition in assay [2] turned out to be 77%.
Taken in the same sequence, the figures for `COc1ccc(-c2c(NC(=O)Nc3ccc(F)cc3F)cnc3ccc(Cl)cc23)cc1` were 121 nM and 92.7%.
`O=C(Nc1ccc(F)cc1F)Nc1cnc2ccc(Cl)cc2c1-c1cccc(Cl)c1` returned an IC50 in assay [1] of 90.6 nM. In assay [2], the inhibition came out at 88.5%.
Take `O=C(Nc1ccc(F)cc1F)Nc1cnc2ccc(Br)cc2c1-c1ccccc1`: the inhibition in assay [2] turned out to be 85.5%.
`Cc1cc(Cl)cc2c(-c3ccccc3Cl)c(NC(=O)Nc3ccc(F)cc3F)cnc12` came in with an IC50 in assay [1] of 12 nM. In assay [2], the inhibition came out at 97.6%.
With `Cc1cc2ncc(NC(=O)Nc3ccc(F)cc3F)c(-c3ccccc3Cl)c2cc1C`, it took 5.8 nM to reach half-maximal inhibition in assay [1] (IC50). The inhibition in assay [2] turned out to be 99.6%. Moreover, the Plasma cholesterol is 169 mg/dL and 279 mg/dL in assay [3]; 95 mg/dL and 213 mg/dL in assay [4]; 245 mg/dL in assay [5].
The compound `O=C(Nc1ccc(F)cc1F)Nc1cnc2ccccc2c1-c1ccccc1Cl` displayed an IC50 in assay [1] of 125 nM. Further, in assay [2], the inhibition is 91.8%.
Taken in the same sequence, the figures for `Cc1cc(C)c2ncc(NC(=O)Nc3ccc(F)cc3F)c(-c3ccccc3Cl)c2c1` were 9.2 nM and 98.9%.
`CC(C)c1ccc2ncc(NC(=O)Nc3ccc(F)cc3F)c(-c3ccccc3)c2c1` registered an inhibition in assay [2] of 91.6%.
Same read-out and setting: then `CCCCN(C(=O)Nc1ccc(F)cc1F)c1cnc2ccc(Cl)cc2c1-c1ccccc1`, with 61.6%.
In the case of `COc1ccccc1-c1c(NC(=O)Nc2ccc(F)cc2F)cnc2ccc(Cl)cc12`, half-maximal inhibition in assay [1] (IC50) required 24 nM. Also, the inhibition in assay [2] is 98.2%.
Consider `Cc1cc(C)c2ncc(NC(=O)Nc3c(C(C)C)cccc3C(C)C)c(-c3ccccc3Cl)c2c1`, for which the midpoint of inhibition in assay [1], the IC50, lay at 28 nM. Also, the inhibition in assay [2] turned out to be 98%.
Take `CSc1ccc2ncc(NC(=O)Nc3ccc(F)cc3F)c(-c3ccccc3)c2c1`: the inhibition in assay [2] is 87.8%.
As to `Cc1cc(Cl)c2ncc(NC(=O)Nc3ccc(F)cc3F)c(-c3ccccc3Cl)c2c1`, in assay [1], the IC50 was determined as 8.9 nM. This compound also displayed an inhibition in assay [2] of 97.6%.
For `O=C(Nc1ccccc1)Nc1cnc2ccc(Cl)cc2c1-c1ccccc1`, in that order: > 1000 nM and 5%.
Taken in the same sequence, the figures for `Cc1cc(C)c2ncc(NC(=O)Nc3c(F)cc(F)cc3F)c(-c3ccccc3Cl)c2c1` were 15 nM and 97.3%.
Taken in the same sequence, the figures for `CC(C)c1ccc2ncc(NC(=O)Nc3ccc(F)cc3F)c(-c3ccccc3Cl)c2c1` were 14 nM and 99.3%.
With `O=C(Nc1ccccc1F)Nc1cnc2ccc(Cl)cc2c1-c1ccccc1`, 929 nM corresponded to half-maximal inhibition in assay [1] (IC50). In addition, in assay [2], the inhibition is 75%.
In assay [1], `Cc1cc(C)c2ncc(NC(=O)Nc3ccc(F)cc3F)c(-c3ccccc3C)c2c1` registered an IC50 of 12 nM. In assay [2], this compound returned an inhibition of 98.5%.
In the case of `COc1ccc2ncc(NC(=O)Nc3ccc(F)cc3F)c(-c3ccccc3)c2c1`, in assay [2], the inhibition stood at 85.9%.
As for `Cc1ccc2ncc(NC(=O)Nc3ccc(F)cc3F)c(-c3ccccc3Cl)c2c1`, the IC50 in assay [1] amounted to 16.8 nM. The same compound had an inhibition in assay [2] of 98.5%.
For `Cc1ccc(-c2c(NC(=O)Nc3ccc(F)cc3F)cnc3ccc(Cl)cc23)cc1`, in that order: 160 nM and 87.4%.
Consider `Cc1ccc2ncc(NC(=O)Nc3ccc(F)cc3F)c(-c3ccccc3)c2c1`, for which the inhibition in assay [2] came to 84.5%.
With `O=C(Nc1ccc(F)cc1)Nc1cnc2ccc(Cl)cc2c1-c1ccccc1`, half-maximal inhibition in assay [1] (IC50) was put at 800 nM. The inhibition in assay [2] came out at 66.5%.
Compound `O=C(Nc1ccc(F)cc1F)Nc1cnc2ccc(C(F)(F)F)cc2c1-c1ccccc1` gave an inhibition in assay [2] of 90.1%.
`COc1ccc(NC(=O)Nc2cnc3ccc(Cl)cc3c2-c2ccccc2)c(OC)c1`: inhibition in assay [1] was half-maximal at 864 nM (IC50). This compound also gave an inhibition in assay [2] of 47.6%.
